A selection: hits, their analogues and other compounds. The true share with any hit is near 3.2%.
Apaf1 inhib: inhibitors of human Apaf-1 apoptosome, primary screen, biochemical, DEVD-Rh110 fluorescence, uHTS | reconstituted apoptosome caspase-3 activity | inhibition, % at 20 µM | hit rate 0.71% among 330,000 | AID 489030, 2010; active = inhibition of at least 40% at 20 µM;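 also: plate controls were DMSO wells for no effect and DEVD-CHO caspase inhibitor wells for full effect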
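Material: reconstituted apoptosome with Apaf-1, cytochrome c, caspase-9, procaspase-3, dATP; medium: pH 7.5 Hepes buffer with CHAPS, BSA, DTT; also added: cytochrome c and DEVD-Rh110 substrate; timing: 30 min plus 50 min, RT; signal: Rh110 fluorescence intensity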
UBC13 polyUb: UBC13 polyubiquitin chain formation inhibitors, primary screen, biochemical, TR-FRET, uHTS | inhibition, % at 20 µM | hit rate 0.47% among 330,000 | AID 485273, 2010; in the data active = inhibition above about 45%, passing the limit was not always enough
Pemphigus Ab inh: inhibitors of pemphigus antibody binding to DSG3, primary screen, biochemical, bead-based, flow cytometry, scFv-GFP; hit rate 0.48% among 310,000; DSG3-coupled beads, scFv-anti-DSG3-GFP binding; hits give low values; Desmoglein-3 (Homo sapiens), P32926; AID 588358, 2011; binding (percent of control), % at 10 µM;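 active = binding more than 3 SD below its plate's average and above zero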;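 also: hits lower antibody fragment binding to DSG3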
MEKK3 PB1 HTS: modulators of MEKK3-MEK5 PB1 binding, primary screen, biochemical, wildtype MEKK3, multiplex bead flow cytometry, Alexa488-MEK5; binding response (% of control), % at 10 µM; bead-based flow cytometry, Alexa488-MEK5 binding to MEKK3; actives lie on both sides; 0 = blocked by unlabeled MEK5, 100 = vehicle; hit rate 1.4% among 290,000; AID 1529, 2009; Mitogen-activated protein kinase kinase kinase 3 (Homo sapiens), Q99759;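 active = binding response more than 3 SD above or below the average of its plate-row segment, actives on both sides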;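 also: Alexa488 bead fluorescence after subtracting the streptavidin-only scavenger bead signal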
MEKK2wt PB1 HTS: modulators of MEK5 binding to wildtype MEKK2, primary screen, biochemical, multiplex bead flow cytometry, Alexa488-MEK5; Mitogen-activated protein kinase kinase kinase 2 (Homo sapiens), Q9Y2U5; Alexa488-MEK5 binding to MEKK2 WT; actives lie on both sides; binding response (% of control), % at 10 µM; hit rate 1.1% among 290,000; in the data active = binding response below about 67% or above about 130%
MEKK2mut PB1 HTS: MEK5 binding signal on mutant MEKK2 PB1, primary screen, biochemical, multiplex bead flow cytometry, Alexa488-MEK5; AID 1530, 2009; Alexa488-MEK5 binding to MEKK2 mutant; hit rate 0.35% among 290,000; percent response, % at 10 µM; in the data active = percent response above about 24%, passing the limit was not always enough
MEKK2wt confirm: modulators of MEK5 binding to wildtype MEKK2, confirmation, biochemical, single concentration, multiplex bead flow cytometry; shares compounds with MEKK3 PB1 HTS; Alexa488-MEK5 binding to MEKK2 WT; actives lie on both sides; binding response (% of control), % at 10 µM; hit rate 2.4% among 5,900; in the data active = binding response below about 16% or above about 210%; inactive = in between
MEKK2mut confirm: mutant MEKK2 PB1-MEK5 binding signal retest – biochemical, single concentration, multiplex bead flow cytometry, confirmation | shares compounds with MEKK3 PB1 HTS | Alexa488-MEK5 binding to MEKK2 mutant | percent response, % at 10 µM | hit rate 2% among 5,900 | AID 1893, 2009; in the data active = percent response mostly above about 71%, no sharp cut-off; inactive = mostly below about 38%;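 also: higher means compound restores mutant binding toward wildtype level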
MEKK3 confirm: MEKK3 wild-type PB1 binding to MEK5, inhibitors, confirmation, biochemical, bead multiplex flow cytometry, single concentration, wildtype; binding response (% of control), % at 10 µM; Alexa488-MEK5 binding to MEKK3; hits give low values; hit rate 1.8% among 5,900; shares compounds with MEKK3 PB1 HTS; AID 1894, 2009;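 active = binding response below 72% of control, or above a set upper limit, though filed actives all read lower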;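 also: 100% = DMSO only wells and 0% = binding blocked by excess unlabeled MEK5; lower values mean stronger disruption of MEK5 binding to MEKK3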
Starred values were filed as active, the others as inactive; / = not tested or not shown; [ ] = dose if it differs, or a comment.

SMILES	Apaf1 inhib	UBC13 polyUb	Pemphigus Ab inh	MEKK3 PB1 HTS	MEKK2wt PB1 HTS	MEKK2mut PB1 HTS	MEKK2wt confirm	MEKK2mut confirm	MEKK3 confirm
Cc1cc(CC(=O)O)c2oc(-c3ccoc3)cc(=O)c2c1	-19	1	98	/	/	/	/	/	/
O=C(NCc1nc2ccccc2[nH]1)C1=C[C@H](C2CC2)C[C@H](OCCCCO)O1	-1	-4	100	79*[inhibitor]	94	-3	96	0	103
COc1ccc(C(CC(=O)O)NC(=O)c2ccco2)cc1OC (stereo not drawn)	-12	8	/	110	111	24*	101	-1	99
CN1CCS/C1=C\C=C1/SC(=S)N(CC(=O)O)C1=O	/	/	106	112	101	0	/	/	/
CC1(C)OC(=O)C(=CNC(=O)c2c(F)cccc2F)C(=O)O1	9	8	100	72*[inhibitor]	82	-4	92	-3	95
O=C(N/N=C/c1cccc([N+](=O)[O-])c1)c1cc2ccccc2o1	-7	-16	89	69*[inhibitor]	91	-1	92	1	92
Cc1cc(C)n(Cc2ccc(C(=O)O)cc2)n1	-13	6	87	103	109	5	/	/	/
CN(C(=O)NC(=O)C1=C(N2CCOCC2)/C(=C/c2ccccc2)CC1)S(C)(=O)=O	-8	3	103	2.0*[inhibitor]	-2.0*[inhibitor]	-28	107	9	102
O=C(CNC(=O)c1ccc(S(=O)(=O)N2CCCC2)cc1)N/N=C/c1ccccc1Cl	13	-10	100	73*[inhibitor]	69	-20	100	-9	102
CC(=O)Nc1ccc(S(=O)(=O)NN=c2sc3ccccc3n2C)cc1N	/	/	107	/	/	/	/	/	/
CCN(CC)CCCNC(=S)N1CCN(c2nc(-c3ccccc3)cs2)CC1	12	8	94	103	143*	23	129	45	108
COc1ccc(NC(=O)CSc2nnc3n2CCCCC3)cc1S(=O)(=O)N(C)C	/	/	99	/	/	/	/	/	/
CCN(CCO)c1nc(N2CCCCC2)c2cnn(C)c2n1	-1	12	97	102	106	1	/	/	/
O=c1cc(-c2ccc3c(c2)OCCO3)oc2ccc(Cl)cc12	-1	16	88	137*	104	0	96	1	100
O=C(Cc1ccc(-n2c(=O)[nH]c3ccsc3c2=O)cc1)NCc1cccnc1	4	-11	100	139*	109	1	103	0	101
COc1ccc(CN(C)CC2CCCN(CCc3ccccc3C)C2)cc1O (stereo not drawn)	4	5	119	102	115	8	/	/	/
Nc1ccc2cc3[nH]c4cc(N)ccc4c3nc2c1	/	/	47	/	/	/	/	/	/
CCCC(C)NC(=O)COc1ccc(Sc2ccc(OCC(=O)NC(C)CCC)cc2)cc1 (stereo not drawn)	12	8	127	137*	104	0	100	-3	96

Screening data deposited in PubChem BioAssay by several laboratories.
